From ChEMBL document CHEMBL5724801, “EUbOPEN Chemogenomics Library - Multiplex” (2024)
Where “and” joins values, the source holds several entries; their conditions need not be identical. Identical values can stand only once.

Test system: Fibroblast
Assay: Multiplex assay against human fibroblast
Assay type: toxicity, cell-based
Method in brief: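 Imaging took place on a CQ1 microscope at 37°C and 5% CO2 once compound had been added to live cells stained at seeding with Hoechst33342, BioTracker Green Microtubule Cytoskeleton Dye, MitoTracker Red and Annexin V Alexa Fluor 680. CellPathfinder machine-learning gating classed cells as Hoechst high-intensity objects or normal cells, classed normal cells as having healthy, pyknosed or fragmented nuclei, and classed pyknosed cells as mitotic or apoptotic. Tubulin, mitochondrial-mass and membrane-permeability phenotypes are per cents of the healthy-nucleus cells.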

[1] = 12 h, 1 µM, compound concentration 1 uM
[2] = 12 h, 10 µM, compound concentration 10 uM
[3] = 24 h, 1 µM, compound concentration 1 uM
[4] = 24 h, 10 µM, compound concentration 10 uM
[5] = 48 h, 1 µM, compound concentration 1 uM
[6] = 48 h, 10 µM, compound concentration 10 uM

## CSc1nc(NC2CCCC2)c([N+](=O)[O-])c(NC2CCCC2)n1 [GS-39783]
[1]
  Population Apoptotic (%): 50% and 39%
  Population Fragmented Nuclei (%): 16% and 28%
  Population Healthy Nuclei (%): 66% and 46%
  Population Hoechst High Intensity Objects (%): 3% and 5%
  Population Membrane Permeable-Phenotype (%): 2% and 10%
  Population Mitochondria Different-Phenotype (%): 6% and 10%
  Population Mitotic Cells (%): 50% and 60%
  Population Normal (%): 96% and 94%
  Population Pyknosed Nuclei (%): 16% and 25%
  Population Tubulin-Different-Phenotype (%): 29% and 57%
  Total Cell Count: 137 and 135
[2]
  Population Apoptotic (%): 54% and 36%
  Population Fragmented Nuclei (%): 16% and 25%
  Population Healthy Nuclei (%): 62% and 52%
  Population Hoechst High Intensity Objects (%): 5% and 6%
  Population Membrane Permeable-Phenotype (%): 0% and 4%
  Population Mitotic Cells (%): 45% and 63%
  Population Normal (%): 94% and 93%
  Population Pyknosed Nuclei (%): 21%
  Population Tubulin-Different-Phenotype (%): 39% and 70%
  Total Cell Count: 184 and 165
[3]
  Population Apoptotic (%): 30% and 32%
  Population Fragmented Nuclei (%): 12% and 31%
  Population Healthy Nuclei (%): 69% and 44%
  Population Hoechst High Intensity Objects (%): 2%
  Population Membrane Permeable-Phenotype (%): 3% and 10%
  Population Mitochondria Different-Phenotype (%): 4% and 12%
  Population Mitotic Cells (%): 69% and 67%
  Population Normal (%): 97%
  Population Pyknosed Nuclei (%): 17% and 23%
  Population Tubulin-Different-Phenotype (%): 27% and 60%
  Total Cell Count: 132 and 133
[4]
  Population Apoptotic (%): 58% and 36%
  Population Fragmented Nuclei (%): 17% and 25%
  Population Healthy Nuclei (%): 65% and 52%
  Population Hoechst High Intensity Objects (%): 2% and 7%
  Population Membrane Permeable-Phenotype (%): 0% and 6%
  Population Mitochondria Different-Phenotype (%): 4% and 10%
  Population Mitotic Cells (%): 41% and 63%
  Population Normal (%): 97% and 92%
  Population Pyknosed Nuclei (%): 17% and 21%
  Population Tubulin-Different-Phenotype (%): 33% and 57%
  Total Cell Count: 172 and 164
[5]
  Population Apoptotic (%): 70% and 33%
  Population Fragmented Nuclei (%): 22% and 41%
  Population Healthy Nuclei (%): 69% and 44%
  Population Hoechst High Intensity Objects (%): 4% and 3%
  Population Mitochondria Different-Phenotype (%): 5% and 14%
  Population Mitotic Cells (%): 30% and 66%
  Population Normal (%): 95% and 96%
  Population Pyknosed Nuclei (%): 7% and 14%
  Population Tubulin-Different-Phenotype (%): 29% and 60%
  Total Cell Count: 134 and 129
[6]
  Population Apoptotic (%): 66% and 60%
  Population Fragmented Nuclei (%): 19% and 40%
  Population Healthy Nuclei (%): 65% and 46%
  Population Hoechst High Intensity Objects (%): 2% and 6%
  Population Membrane Permeable-Phenotype (%): 1% and 6%
  Population Mitochondria Different-Phenotype (%): 5% and 7%
  Population Mitotic Cells (%): 33% and 40%
  Population Normal (%): 97% and 93%
  Population Pyknosed Nuclei (%): 14% and 13%
  Population Tubulin-Different-Phenotype (%): 41% and 60%
  Total Cell Count: 168 and 193

## Cl.NCCc1ccc(O)c(O)c1 [DOPAMINE HYDROCHLORIDE]
[1]
  Population Apoptotic (%): 42% and 44%
  Population Fragmented Nuclei (%): 13% and 34%
  Population Healthy Nuclei (%): 63% and 40%
  Population Hoechst High Intensity Objects (%): 1%
  Population Membrane Permeable-Phenotype (%): 0% and 4%
  Population Mitochondria Different-Phenotype (%): 1% and 6%
  Population Mitotic Cells (%): 57% and 55%
  Population Normal (%): 98%
  Population Pyknosed Nuclei (%): 23% and 24%
  Population Tubulin-Different-Phenotype (%): 34% and 45%
  Total Cell Count: 115 and 152
[2]
  Population Apoptotic (%): 56% and 41%
  Population Fragmented Nuclei (%): 14% and 35%
  Population Healthy Nuclei (%): 62% and 40%
  Population Hoechst High Intensity Objects (%): 3% and 4%
  Population Membrane Permeable-Phenotype (%): 0% and 6%
  Population Mitochondria Different-Phenotype (%): 3% and 6%
  Population Mitotic Cells (%): 43% and 58%
  Population Normal (%): 96% and 95%
  Population Pyknosed Nuclei (%): 23%
  Total Cell Count: 135 and 127
[3]
  Population Apoptotic (%): 55% and 51%
  Population Fragmented Nuclei (%): 14% and 34%
  Population Healthy Nuclei (%): 69% and 47%
  Population Hoechst High Intensity Objects (%): 0% and 2%
  Population Membrane Permeable-Phenotype (%): 1% and 7%
  Population Mitochondria Different-Phenotype (%): 1% and 0%
  Population Mitotic Cells (%): 44% and 48%
  Population Normal (%): 99% and 97%
  Population Pyknosed Nuclei (%): 16% and 18%
  Population Tubulin-Different-Phenotype (%): 31% and 37%
  Total Cell Count: 112 and 150
[4]
  Population Apoptotic (%): 55% and 47%
  Population Fragmented Nuclei (%): 16% and 37%
  Population Healthy Nuclei (%): 69% and 46%
  Population Hoechst High Intensity Objects (%): 2% and 3%
  Population Membrane Permeable-Phenotype (%): 1% and 3%
  Population Mitochondria Different-Phenotype (%): 5% and 7%
  Population Mitotic Cells (%): 44% and 52%
  Population Normal (%): 97% and 96%
  Population Pyknosed Nuclei (%): 13% and 15%
  Population Tubulin-Different-Phenotype (%): 22% and 56%
  Total Cell Count: 136 and 126
[5]
  Population Apoptotic (%): 36% and 38%
  Population Fragmented Nuclei (%): 22% and 33%
  Population Healthy Nuclei (%): 66% and 52%
  Population Hoechst High Intensity Objects (%): 6%
  Population Membrane Permeable-Phenotype (%): 1% and 5%
  Population Mitochondria Different-Phenotype (%): 2% and 3%
  Population Mitotic Cells (%): 63% and 61%
  Population Normal (%): 93%
  Population Pyknosed Nuclei (%): 10% and 14%
  Population Tubulin-Different-Phenotype (%): 28% and 43%
  Total Cell Count: 110 and 159
[6]
  Population Apoptotic (%): 87% and 90%
  Population Fragmented Nuclei (%): 21% and 31%
  Population Healthy Nuclei (%): 66% and 60%
  Population Hoechst High Intensity Objects (%): 4% and 0%
  Population Membrane Permeable-Phenotype (%): 0% and 7%
  Population Mitochondria Different-Phenotype (%): 4%
  Population Mitotic Cells (%): 12% and 10%
  Population Normal (%): 95% and 99%
  Population Pyknosed Nuclei (%): 11% and 8%
  Population Tubulin-Different-Phenotype (%): 25% and 56%
  Total Cell Count: 141 and 116

## Cc1cc(O)c(-c2ccc([C@@H](C)CN(C)C)cc2)c2c1[nH]c(=O)c1sccc12
[1]
  Population Healthy Nuclei (%): 67% and 56% and 55.08% and 75.51%
  Population Hoechst High Intensity Objects (%): 7% and 2% and 0%
  Population Membrane Permeable-Phenotype (%): 1% and 4% and 5.83% and 9.91%
  Population Mitochondria Different-Phenotype (%): 17% and 12% and 18.45% and 20.72%
  Population Mitotic Cells (%): 72.41% [middle of 4 runs]
  Population Normal (%): 92% and 97% and 100%
  Population Pyknosed Nuclei (%): 20% and 21% and 33.16% and 19.73%
  Population Tubulin-Different-Phenotype (%): 44% and 52% and 26.21% and 40.54%
  Total Cell Count: 145 and 115 and 187 and 147
[2]
  Population Apoptotic (%): 69% [middle of 4 runs]
  Population Healthy Nuclei (%): 63% and 55% and 58.38% and 64.17%
  Population Hoechst High Intensity Objects (%): 6% and 5% and 0%
  Population Membrane Permeable-Phenotype (%): 8.7% [middle of 4 runs]
  Population Mitochondria Different-Phenotype (%): 40% [middle of 4 runs]
  Population Mitotic Cells (%): 30% and 75.86% and 55.84%
  Population Normal (%): 93% and 94% and 100%
  Population Pyknosed Nuclei (%): 29.44% [middle of 4 runs]
  Population Tubulin-Different-Phenotype (%): 90% and 80% and 81.74% and 85.06%
  Total Cell Count: 146 and 137 and 197 and 240
[3]
  Population Healthy Nuclei (%): 66% and 54% and 64.88% and 75%
  Population Hoechst High Intensity Objects (%): 7% and 9% and 0%
  Population Membrane Permeable-Phenotype (%): 0% and 1% and 5.5% and 9.26%
  Population Mitochondria Different-Phenotype (%): 21.1% [middle of 4 runs]
  Population Mitotic Cells (%): 54% and 47% and 85.37% and 84.62%
  Population Normal (%): 92% and 90% and 100%
  Population Pyknosed Nuclei (%): 21% and 16% and 24.4% and 18.06%
  Population Tubulin-Different-Phenotype (%): 73% and 56% and 47.71% and 50.93%
  Total Cell Count: 119 and 111 and 168 and 144
[4]
  Population Apoptotic (%): 57% [middle of 4 runs]
  Population Healthy Nuclei (%): 65% and 51% and 52.84% and 54.55%
  Population Hoechst High Intensity Objects (%): 3% and 8% and 0%
  Population Membrane Permeable-Phenotype (%): 0% and 3% and 6.45% and 8.77%
  Population Mitochondria Different-Phenotype (%): 42% and 34% and 53.76% and 42.11%
  Population Mitotic Cells (%): 43.68% [middle of 4 runs]
  Population Normal (%): 96% and 91% and 100%
  Population Pyknosed Nuclei (%): 34.66% [middle of 4 runs]
  Population Tubulin-Different-Phenotype (%): 87% and 81% and 80.65% and 92.11%
  Total Cell Count: 122 and 124 and 176 and 209
[5]
  Population Apoptotic (%): 57% [middle of 4 runs]
  Population Healthy Nuclei (%): 55% and 48% and 49.14% and 75.38%
  Population Hoechst High Intensity Objects (%): 7% and 9% and 0%
  Population Mitochondria Different-Phenotype (%): 20% [middle of 4 runs]
  Population Mitotic Cells (%): 52% [middle of 4 runs]
  Population Normal (%): 92% and 90% and 100%
  Population Pyknosed Nuclei (%): 24% and 20% and 28.57% and 19.23%
  Population Tubulin-Different-Phenotype (%): 70% and 62% and 43.02% and 59.18%
  Total Cell Count: 118 and 103 and 175 and 130
[6]
  Population Apoptotic (%): 70% and 71% and 49.33% and 79.12%
  Population Healthy Nuclei (%): 53% and 43% and 45.16% and 48.13%
  Population Hoechst High Intensity Objects (%): 10% and 7% and 0%
  Population Membrane Permeable-Phenotype (%): 0% and 8.33% and 20%
  Population Mitochondria Different-Phenotype (%): 53% and 30% and 44.05%
  Population Mitotic Cells (%): 29% [middle of 4 runs]
  Population Normal (%): 89% and 92% and 100%
  Population Tubulin-Different-Phenotype (%): 89% and 85% and 58.33% and 77.78%
  Total Cell Count: 117 and 136 and 186 and 187
